Test results published in ChEMBL document CHEMBL3997782, “Methoxylated 2'-hydroxychalcones as antiparasitic hit compounds” (Eur J Med Chem, 2017).

How the values were obtained:
786-0 = assay: Mitochondrial toxicity in human 786-O cells at 10 uM by mitotracker red chloromethyl-Xrosamine staining based-uptake method relative to control; format: cell-based; conditions: 786-0, 10 µM
How it was run: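 786-O renal carcinoma cells kept in RPMI-1640 with 2 mM glutamine, 10% v/v FCS, streptomycin 100 µg/ml and penicillin G 100 U/ml. Mitochondrial toxicity monitored by MitoTracker Red CMXRos uptake with high-content imaging.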

CYP1A2 = target: T1, CYP1A2 (Homo sapiens, UniProt P05177); assay: Inhibition of human CYP1A2 expressed in baculovirus-infected insect cells at 10 uM using Luciferin-1A2 as substrate in presence of NADPH by P450-Glo luminescence assay relative to control; format: ADME; conditions: probe Luciferin-1A2
T1 sequence (P05177 whole entry): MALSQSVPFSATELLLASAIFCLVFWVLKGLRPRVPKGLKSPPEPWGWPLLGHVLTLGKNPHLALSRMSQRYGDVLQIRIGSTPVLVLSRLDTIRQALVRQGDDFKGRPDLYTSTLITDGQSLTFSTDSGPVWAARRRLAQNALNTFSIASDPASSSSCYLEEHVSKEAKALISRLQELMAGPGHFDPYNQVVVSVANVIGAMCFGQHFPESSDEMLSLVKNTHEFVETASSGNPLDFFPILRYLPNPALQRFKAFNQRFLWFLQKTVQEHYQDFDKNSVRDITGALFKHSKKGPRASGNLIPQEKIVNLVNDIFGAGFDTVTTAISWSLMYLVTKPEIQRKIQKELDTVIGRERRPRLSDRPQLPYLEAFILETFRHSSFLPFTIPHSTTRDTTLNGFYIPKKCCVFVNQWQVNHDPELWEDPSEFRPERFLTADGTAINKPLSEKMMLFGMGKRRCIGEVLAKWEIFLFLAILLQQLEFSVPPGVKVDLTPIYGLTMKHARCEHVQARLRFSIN
How it was run: (§1)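 CYP enzymes as microsomal preparations from baculovirus-infected insect cells, run on the P450-Glo luminogenic substrate platform. A fall in light output indicates inhibition.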

hERG (KCNH2) = hERG (KCNH2) (Homo sapiens, UniProt Q12809); assay: Inhibition of human ERG at 10 uM by Tracer Red dye based fluorescence polarization assay relative to control; conditions: probe Tracer Red dye
Chain of hERG (KCNH2) (Q12809 whole entry): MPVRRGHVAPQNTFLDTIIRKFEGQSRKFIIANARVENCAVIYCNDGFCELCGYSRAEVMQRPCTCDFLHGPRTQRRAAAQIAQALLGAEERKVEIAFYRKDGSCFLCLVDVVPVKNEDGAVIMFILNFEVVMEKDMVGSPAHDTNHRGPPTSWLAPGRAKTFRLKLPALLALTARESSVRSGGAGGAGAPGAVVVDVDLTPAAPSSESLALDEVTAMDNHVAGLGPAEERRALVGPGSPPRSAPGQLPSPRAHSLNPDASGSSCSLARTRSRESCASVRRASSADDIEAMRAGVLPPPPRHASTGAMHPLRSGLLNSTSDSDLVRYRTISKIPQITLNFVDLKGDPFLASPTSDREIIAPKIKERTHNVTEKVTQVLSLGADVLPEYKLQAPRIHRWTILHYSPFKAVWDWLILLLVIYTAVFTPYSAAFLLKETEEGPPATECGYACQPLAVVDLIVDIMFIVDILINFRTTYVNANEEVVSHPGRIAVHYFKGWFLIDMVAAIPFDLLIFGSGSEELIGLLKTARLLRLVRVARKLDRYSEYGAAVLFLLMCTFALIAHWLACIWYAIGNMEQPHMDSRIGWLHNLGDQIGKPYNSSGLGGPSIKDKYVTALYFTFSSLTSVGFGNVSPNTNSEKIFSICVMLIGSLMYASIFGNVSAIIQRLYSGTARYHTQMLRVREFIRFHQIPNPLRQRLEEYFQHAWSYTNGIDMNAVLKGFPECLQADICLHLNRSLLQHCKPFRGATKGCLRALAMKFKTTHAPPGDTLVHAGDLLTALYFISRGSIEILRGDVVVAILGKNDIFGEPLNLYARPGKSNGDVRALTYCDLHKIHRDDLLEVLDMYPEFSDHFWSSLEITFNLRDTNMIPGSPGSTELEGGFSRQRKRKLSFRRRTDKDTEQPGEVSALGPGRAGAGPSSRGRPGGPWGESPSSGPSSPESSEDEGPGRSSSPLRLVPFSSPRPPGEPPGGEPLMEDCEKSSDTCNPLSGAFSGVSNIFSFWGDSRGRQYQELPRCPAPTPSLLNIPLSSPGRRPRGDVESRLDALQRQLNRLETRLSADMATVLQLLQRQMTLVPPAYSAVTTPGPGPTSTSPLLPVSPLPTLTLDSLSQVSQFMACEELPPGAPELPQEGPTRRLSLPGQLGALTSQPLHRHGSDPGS

CYP2D6 = CYP2D6 (Homo sapiens, UniProt P10635); assay: Inhibition of human CYP2D6 expressed in baculovirus-infected insect cells at 10 uM using Luciferin-ME EGE as substrate in presence of NADPH by P450-Glo luminescence assay relative to control; format: ADME; conditions: probe Luciferin-ME EGE; how it was run: as §1
Chain of CYP2D6 (P10635 whole entry): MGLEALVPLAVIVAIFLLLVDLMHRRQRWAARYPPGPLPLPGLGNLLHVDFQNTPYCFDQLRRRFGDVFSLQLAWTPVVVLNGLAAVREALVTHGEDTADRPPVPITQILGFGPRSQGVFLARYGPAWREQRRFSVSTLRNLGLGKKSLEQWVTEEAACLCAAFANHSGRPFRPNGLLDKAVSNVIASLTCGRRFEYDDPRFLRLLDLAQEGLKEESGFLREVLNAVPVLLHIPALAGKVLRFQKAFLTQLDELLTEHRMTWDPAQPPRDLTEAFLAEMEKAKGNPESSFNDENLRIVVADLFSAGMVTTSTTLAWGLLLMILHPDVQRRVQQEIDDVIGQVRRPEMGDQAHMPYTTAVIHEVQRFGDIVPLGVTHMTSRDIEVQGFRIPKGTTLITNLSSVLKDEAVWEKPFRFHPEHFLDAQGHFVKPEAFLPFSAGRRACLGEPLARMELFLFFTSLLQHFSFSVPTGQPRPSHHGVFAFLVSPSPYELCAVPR

CYP2C19 = CYP2C19 (Homo sapiens, UniProt P33261); assay: Inhibition of human CYP2C19 expressed in baculovirus-infected insect cells at 10 uM using Luciferin-H EGE as substrate in presence of NADPH by P450-Glo luminescence assay relative to control; format: ADME; conditions: probe Luciferin-H EGE; how it was run: as §1
Chain of CYP2C19 (P33261 whole entry): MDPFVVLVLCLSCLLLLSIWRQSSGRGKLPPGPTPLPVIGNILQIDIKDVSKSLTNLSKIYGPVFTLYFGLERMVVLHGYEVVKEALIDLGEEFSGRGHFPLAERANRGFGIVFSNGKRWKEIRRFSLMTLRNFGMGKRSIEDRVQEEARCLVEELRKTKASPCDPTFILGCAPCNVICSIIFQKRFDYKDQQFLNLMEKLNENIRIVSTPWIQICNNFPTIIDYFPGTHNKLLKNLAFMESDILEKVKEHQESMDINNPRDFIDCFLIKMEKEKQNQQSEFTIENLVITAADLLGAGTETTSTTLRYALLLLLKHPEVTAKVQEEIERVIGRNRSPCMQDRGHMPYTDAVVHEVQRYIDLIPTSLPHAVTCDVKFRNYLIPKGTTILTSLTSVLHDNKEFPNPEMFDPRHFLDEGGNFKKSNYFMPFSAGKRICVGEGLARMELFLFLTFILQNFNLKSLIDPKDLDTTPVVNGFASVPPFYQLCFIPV

CYP3A4 = CYP3A4 (Homo sapiens, UniProt P08684); assay: Inhibition of human CYP3A4 expressed in baculovirus-infected insect cells at 10 uM using Luciferin-PFBE as substrate in presence of NADPH by P450-Glo luminescence assay relative to control; format: ADME; conditions: probe Luciferin-PFBE
Chain of CYP3A4 (P08684 whole entry): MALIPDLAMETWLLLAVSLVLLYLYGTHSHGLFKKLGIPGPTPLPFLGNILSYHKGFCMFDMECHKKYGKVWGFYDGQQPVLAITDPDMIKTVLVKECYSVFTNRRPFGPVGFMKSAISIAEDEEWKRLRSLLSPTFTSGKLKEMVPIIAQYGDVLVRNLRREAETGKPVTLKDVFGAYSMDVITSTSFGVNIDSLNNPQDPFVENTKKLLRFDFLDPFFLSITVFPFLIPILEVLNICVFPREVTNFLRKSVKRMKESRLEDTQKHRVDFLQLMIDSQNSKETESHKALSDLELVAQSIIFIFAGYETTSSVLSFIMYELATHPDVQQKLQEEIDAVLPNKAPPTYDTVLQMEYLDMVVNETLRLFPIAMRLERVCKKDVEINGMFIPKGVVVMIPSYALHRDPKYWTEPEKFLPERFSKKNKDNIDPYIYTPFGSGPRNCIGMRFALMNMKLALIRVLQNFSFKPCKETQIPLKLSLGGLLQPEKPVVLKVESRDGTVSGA

CYP2C9 = CYP2C9 (Homo sapiens, UniProt P11712); assay: Inhibition of human CYP2C9 expressed in baculovirus-infected insect cells at 10 uM using Luciferin-H as substrate in presence of NADPH by P450-Glo luminescence assay relative to control; conditions: probe Luciferin-H
Chain of CYP2C9 (P11712 whole entry): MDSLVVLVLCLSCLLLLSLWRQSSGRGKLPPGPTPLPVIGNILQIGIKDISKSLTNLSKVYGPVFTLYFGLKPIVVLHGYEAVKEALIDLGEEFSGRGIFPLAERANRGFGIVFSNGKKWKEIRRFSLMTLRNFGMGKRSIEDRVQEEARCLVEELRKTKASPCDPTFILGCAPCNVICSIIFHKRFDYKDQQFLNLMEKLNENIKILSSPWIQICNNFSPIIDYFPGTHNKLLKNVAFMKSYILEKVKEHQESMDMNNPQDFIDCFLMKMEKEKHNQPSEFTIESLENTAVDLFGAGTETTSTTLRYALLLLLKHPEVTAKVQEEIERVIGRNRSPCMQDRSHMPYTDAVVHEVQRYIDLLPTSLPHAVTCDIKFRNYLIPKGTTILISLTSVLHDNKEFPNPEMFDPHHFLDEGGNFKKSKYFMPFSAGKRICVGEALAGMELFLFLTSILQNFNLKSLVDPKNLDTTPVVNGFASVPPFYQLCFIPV

[1] = system: Trypanosoma brucei brucei; assay: Anti-parasitic activity against bloodstream form of Trypanosoma brucei brucei Lister 427 at 10 uM after 72 hrs by resazurin-based assay relative to control; format: functional; conditions: Lister 427, 72 h
How it was run: (§2)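 Bloodstream-form T. brucei, modified resazurin-based viability assay. EC50 is the arithmetic mean of at least two independent determinations, each run in triplicate.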

[2] = Lipophilicity, log P of the compound; format: physicochemical; conditions: octanol/water
Trypanosoma cruzi = assay: Anti-parasitic activity against Trypanosoma cruzi Y promastigotes infected in HG39 cells at 10 uM by qPCR analysis relative to control; format: functional, cell-based; conditions: in the assay text read “trypomastigotes” for “promastigotes”
How it was run: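 Confluent HG39 cells (3 x 10^6 per well) infected at a 1:1 ratio with blood-derived T. cruzi Y strain trypomastigotes. Growth inhibition was read as parasite gDNA by TaqMan probe-based quantitative real-time PCR.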

[3] = Cytotoxicity against human […] cells assessed as cell growth at 10 uM by Cell titer-Glo assay relative to control; format: cell-based; conditions: WI-38 cells, read-out: Activity
How it was run: (§3)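 A549 and WI-38 cells grown in DMEM with 10% v/v FCS, streptomycin 100 µg/ml and penicillin G 100 U/ml. Cell number read as cellular ATP by CellTiter-Glo luminescence. Growth 60–100% scored non-cytotoxic, 0–60% cytostatic, below 0 cytotoxic.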

[4] = Cytotoxicity against human THP1 cells by MTT assay; format: cell-based; conditions: THP-1 cells
How it was run: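 THP-1 cells differentiated to macrophages with PMA, viability read by colorimetric MTT. CC50 and NOAEL are the arithmetic mean of at least two independent determinations, each run in triplicate.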

Aurora kinase B = Aurora kinase B (Homo sapiens, UniProt Q96GD4); assay: Inhibition of N-terminal-GST-tagged recombinant full length human Aurora B expressed in baculovirus infected Sf9 cells at 10 uM using native Swine Myelin Basic Protein as substrate measured after 60 mins by ADP-Glo assay relative to control; conditions: probe native Swine Myelin Basic Protein
Chain of Aurora kinase B (Q96GD4 whole entry): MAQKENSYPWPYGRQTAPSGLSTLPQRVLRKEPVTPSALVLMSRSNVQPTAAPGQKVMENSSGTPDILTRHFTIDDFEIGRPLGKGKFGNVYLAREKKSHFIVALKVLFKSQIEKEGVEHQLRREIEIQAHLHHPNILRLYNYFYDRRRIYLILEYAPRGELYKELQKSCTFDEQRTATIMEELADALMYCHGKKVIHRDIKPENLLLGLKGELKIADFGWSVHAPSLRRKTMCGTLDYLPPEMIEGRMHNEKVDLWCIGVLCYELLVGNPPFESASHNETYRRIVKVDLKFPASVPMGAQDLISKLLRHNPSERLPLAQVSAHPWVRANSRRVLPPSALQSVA
How it was run: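 Aurora B kinase activity measured by ADP-Glo, which detects ADP formed through a coupled luciferase luminescence read-out.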

[5] = Cytotoxicity against human A549 cells assessed as cell growth at 10 uM by Cell titer-Glo assay relative to control; format: cell-based; conditions: read-out: Activity; how it was run: as §3
[6] = Selectivity index, ratio of CC50 for human THP1 cells to EC50 for anti-parasitic activity against bloodstream form of Trypanosoma brucei brucei Lister 427; format: toxicity; conditions: THP-1 cells, read-out: Ratio CC50/EC50
How it was run: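 SI = CC50 in PMA-differentiated THP-1 macrophages (MTT) divided by the antiparasitic EC50.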

[7] = system: Trypanosoma brucei brucei; assay: Anti-parasitic activity against bloodstream form of Trypanosoma brucei brucei Lister 427 after 72 hrs by resazurin-based assay; format: functional; conditions: Lister 427, 72 h; how it was run: as §2
Leishmania infantum = assay: Anti-parasitic activity against Leishmania infantum amastigotes infected in human THP1 cells at 50 uM after 5 days by Giemsa staining based assay relative to control; format: functional, cell-based; conditions: THP-1, 120 h
How it was run: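 Intracellular L. infantum amastigotes in host cells, imaged by high-content automated imaging. Host cell number, infected cells and parasites per infected cell were counted. Infection Ratio = infected cells / total cells.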

Row | Compound | Activity (786-0) [%] | inhibition at 10 µM (CYP1A2) [%] | inhibition at 10 µM (hERG (KCNH2)) [%] | inhibition at 10 µM (CYP2D6) [%] | inhibition at 10 µM (CYP2C19) [%] | inhibition at 10 µM (CYP3A4) [%] | inhibition at 10 µM (CYP2C9) [%] | inhibition at 10 µM [1] [%] | logP [2] | inhibition at 10 µM (Trypanosoma cruzi) [%] | viability at 10 µM [3] [%] | CC50 [4] [nM] | inhibition at 1 h, 10 µM (Aurora kinase B) [%] | viability at 10 µM [5] [%] | selectivity ratio [6] | EC50 [7] [nM] | other results
1 | COc1ccc(/C=C/C(=O)c2ccc(OC)cc2O)cc1 | 14.2 | 39.6 | 2.7 | 47.7 | 34.2 | 5 | 21.7 | 18 | 3.88 | 47 | 14.2 | > 100000 | 107 | 102 |  |  | 
2 | COc1ccc(C(=O)/C=C/c2c(OC)cccc2OC)c(O)c1 | 0 | 52.8 | 18.8 | 17.1 | 74.9 | 11.8 | -25.6 | 98 | 3.51 | 0 | 0.1 | > 100000 | 92.1 | 48.2 | ≥ 29 | 3400 | 
3 | COc1cccc(-c2oc3ccccc3c(=O)c2O)c1 |  |  |  |  |  |  |  |  |  |  |  |  |  |  | 4 | 2320 | 
4 | COc1cccc(/C=C/C(=O)c2cc(OC)ccc2O)c1 | 13.4 | 84.2 | 17.6 | 52.2 | 69.6 | 14.3 | -31.7 | 100 | 3.87 | 28 | 87.5 | > 25000 | -15.1 | 116 | ≥ 12 | 2100 | inhibition at 50 µM (Leishmania infantum): 14%
5 | COc1ccc2c(=O)c(O)c(-c3cc(OC)c(OC)c(OC)c3)oc2c1 |  |  |  |  |  |  |  |  |  |  |  |  |  |  | 17 | 1170 | 
6 | COc1ccc2oc(-c3ccc(OC)c(OC)c3)c(O)c(=O)c2c1 |  |  |  |  |  |  |  |  |  |  |  |  |  |  | 5 | 2020 | 
7 | COc1ccc(O)c(C(=O)/C=C/c2ccc(OC)c(OC)c2)c1 | -9.5 | 60 | 15.9 | 93.7 | 21.4 | -2.7 | -26.9 | 15 | 3.52 | 0 | 114 | > 50000 | -10.1 | 116 |  |  | inhibition at 50 µM (Leishmania infantum): 16%
8 | COc1ccc(-c2oc3ccc(OC)cc3c(=O)c2O)cc1 |  |  |  |  |  |  |  |  |  |  |  |  |  |  | 1 | 20100 | 
9 | COc1cccc(-c2oc3cc(OC)ccc3c(=O)c2O)c1 |  |  |  |  |  |  |  |  |  |  |  |  |  |  | 8 | 1140 | 
10 | COc1ccc(/C=C/C(=O)c2cc(OC)ccc2O)cc1 | 15.8 | 85.2 | 42.1 | 79.6 | 47.3 | 6.2 | 25.8 | 9 | 3.87 | 9 | 15.8 | > 100000 | 107 | 91.3 |  |  | 
11 | COc1cccc(-c2oc3ccc(OC)cc3c(=O)c2O)c1 |  |  |  |  |  |  |  |  |  |  |  |  |  |  | 10 | 1430 | 
12 | COc1cccc(/C=C/C(=O)c2ccccc2O)c1 | 6.2 | 85.6 | 11.3 | -8.4 | 76.2 | -1.4 | 17.1 | 100 | 3.94 | 46 | 118 | > 25000 | -6.6 | 105 | ≥ 19 | 1300 | inhibition at 50 µM (Leishmania infantum): 11%
13 | COc1ccc(-c2oc3cc(OC)ccc3c(=O)c2O)cc1 |  |  |  |  |  |  |  |  |  |  |  |  |  |  | 9 | 1100 | 
14 | COc1ccc2c(=O)c(O)c(-c3ccc(OC)c(OC)c3)oc2c1 |  |  |  |  |  |  |  |  |  |  |  |  |  |  | 8 | 2990 | 
15 | C=CC(C)(C)c1cc(/C=C/C(=O)c2ccc(O)cc2)c(OC)cc1O [LICOAGROCHACONE A] |  |  |  |  |  |  |  |  | 4.74 |  |  |  |  |  |  |  | 
16 | CCCCCCCCCCCCCCCCOP(=O)([O-])OCC[N+](C)(C)C [MILTEFOSINE] |  |  |  |  |  |  |  |  |  |  |  |  |  |  |  |  | EC50 (Leishmania infantum): 2650 nM
17 | CC1CS(=O)(=O)CCN1/N=C/c1ccc([N+](=O)[O-])o1 (configuration not stated) [NIFURTIMOX] |  |  |  |  |  |  |  |  |  |  |  |  |  |  |  |  | EC50 (Trypanosoma cruzi): 2200 nM
